Measured values as given in ChEMBL document CHEMBL1949660 (Bioorg Med Chem Lett, 2012).
Calls of active or inactive are those of the source.

Columns and labels:
Histamine H3 receptor [1] = target: T1, Histamine H3 receptor (Homo sapiens, UniProt Q9Y5N1); experiment: Displacement of [3H]NAMH from human histamine H3 receptor expressed in CHO cells; format: cell-based
How it was run: (§1)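 Radioligand displacement of [³H]NAMH from membranes isolated from CHO cells transfected with cloned human H₃ or rat H₃ receptors.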

Histamine H3 receptor [2] = target: Histamine H3 receptor (Rattus norvegicus, UniProt Q9QYN8); experiment: Displacement of [3H]NAMH from rat histamine H3 receptor expressed in CHO cells; format: cell-based; how it was run: as §1
Histamine H3 receptor (Rattus norvegicus, UniProt Q9QYN8), sequence (Q9QYN8 whole entry): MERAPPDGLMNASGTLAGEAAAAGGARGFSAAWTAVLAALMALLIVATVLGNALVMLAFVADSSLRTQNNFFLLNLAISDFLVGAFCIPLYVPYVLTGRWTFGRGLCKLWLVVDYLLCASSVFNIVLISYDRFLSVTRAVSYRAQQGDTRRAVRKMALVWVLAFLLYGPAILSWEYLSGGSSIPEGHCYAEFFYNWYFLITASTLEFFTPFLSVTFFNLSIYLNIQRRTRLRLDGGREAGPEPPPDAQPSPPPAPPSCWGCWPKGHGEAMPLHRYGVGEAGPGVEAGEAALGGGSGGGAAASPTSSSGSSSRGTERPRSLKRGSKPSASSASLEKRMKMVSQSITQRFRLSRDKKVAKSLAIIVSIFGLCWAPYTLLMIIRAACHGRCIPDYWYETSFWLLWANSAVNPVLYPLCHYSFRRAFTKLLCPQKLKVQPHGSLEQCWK

[3] = target: Sodium-dependent dopamine transporter (Homo sapiens) (UniProt Q01959); experiment: Inhibition of DAT at 10 uM
Sodium-dependent dopamine transporter (Homo sapiens), sequence (Q01959 whole entry): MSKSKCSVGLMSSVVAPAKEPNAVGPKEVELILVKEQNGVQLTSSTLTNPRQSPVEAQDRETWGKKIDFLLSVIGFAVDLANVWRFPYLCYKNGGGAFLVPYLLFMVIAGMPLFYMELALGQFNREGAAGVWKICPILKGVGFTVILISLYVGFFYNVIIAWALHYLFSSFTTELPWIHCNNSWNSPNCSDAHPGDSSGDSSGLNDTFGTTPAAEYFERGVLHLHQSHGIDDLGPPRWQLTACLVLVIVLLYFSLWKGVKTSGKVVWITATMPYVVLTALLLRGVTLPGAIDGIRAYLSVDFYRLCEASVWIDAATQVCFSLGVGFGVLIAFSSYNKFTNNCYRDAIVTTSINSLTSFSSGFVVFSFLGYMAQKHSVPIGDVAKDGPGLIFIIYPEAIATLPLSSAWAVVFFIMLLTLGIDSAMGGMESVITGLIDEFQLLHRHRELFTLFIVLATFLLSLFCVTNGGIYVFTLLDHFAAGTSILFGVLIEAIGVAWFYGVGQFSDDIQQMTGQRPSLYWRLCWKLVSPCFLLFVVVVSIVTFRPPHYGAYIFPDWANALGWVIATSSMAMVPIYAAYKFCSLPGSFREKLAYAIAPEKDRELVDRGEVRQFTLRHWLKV

[4] = Half life in rat at 1 mg/kg, iv; format: ADME, organism-based; set-up: dose 1 mg/kg, route intravenous; settings: in vivo
How it was run: (§2)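 Rat PK: iv dose with vehicle 3% DMSO, 30% solutol, 67% phosphate buffered saline. Oral 5 mg/kg dose with vehicle 50% Tween 80, 40% propylene carbonate, 10% propylene glycol.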

[5] = Volume of distribution in rat at 1 mg/kg, iv; format: ADME, organism-based; set-up: dose 1 mg/kg, route intravenous; settings: in vivo; how it was run: as §2
[6] = Clearance in rat at 1 mg/kg, iv; format: ADME, organism-based; set-up: dose 1 mg/kg, route intravenous; settings: in vivo; how it was run: as §2
[7] = Cmax in rat at 5 mg/kg, po; format: ADME, organism-based; set-up: dose 5 mg/kg, route oral; settings: in vivo
[8] = Oral bioavailability in rat at 5 mg/kg; format: ADME, organism-based; settings: in vivo; how it was run: as §2
[9] = Ratio drug uptake in brain to plasma of rat at 10 mg/kg, ip measured after 6 hrs; format: ADME, organism-based; set-up: dose 10 mg/kg, route intraperitoneal; settings: read-out: BPR
Histamine H3 receptor [10] = target: T1, Histamine H3 receptor; experiment: Inverse agonist activity at human histamine H3 receptor assessed as inhibition of R-alpha-methylhistamine-induced [35S]GTPgammaS binding; format: functional
[11] = Apparent permeability across human Caco2 cells; format: ADME, cell-based; settings: Caco-2
[12] = Half life in human liver microsomes; format: ADME, Microsome
[13] = Half life in rat liver microsomes; format: ADME, Microsome
[14] = Half life in dog liver microsomes; format: ADME, Canis lupus familiaris, Microsome
[15] = Half life in monkey liver microsomes; format: ADME, Macaca mulatta, Microsome; settings: rhesus monkey
Cytochrome P450 1A2 = target: T2, Cytochrome P450 1A2 (Homo sapiens, UniProt P05177); experiment: Inhibition of CYP1A2; format: ADME
T2 sequence (P05177 whole entry): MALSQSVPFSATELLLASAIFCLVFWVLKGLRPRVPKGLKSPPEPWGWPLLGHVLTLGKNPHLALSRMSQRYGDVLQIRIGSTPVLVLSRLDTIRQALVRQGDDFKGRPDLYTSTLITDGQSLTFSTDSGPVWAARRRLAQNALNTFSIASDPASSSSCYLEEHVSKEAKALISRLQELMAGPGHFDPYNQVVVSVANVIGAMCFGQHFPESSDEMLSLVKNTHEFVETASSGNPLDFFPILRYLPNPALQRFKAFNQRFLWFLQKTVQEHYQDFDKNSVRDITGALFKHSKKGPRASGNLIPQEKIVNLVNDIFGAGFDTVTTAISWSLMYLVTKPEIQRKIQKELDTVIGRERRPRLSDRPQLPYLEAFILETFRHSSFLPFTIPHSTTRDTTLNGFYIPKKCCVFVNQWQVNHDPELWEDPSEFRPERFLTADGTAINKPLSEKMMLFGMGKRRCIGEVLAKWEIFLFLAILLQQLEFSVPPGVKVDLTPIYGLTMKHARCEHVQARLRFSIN

Cytochrome P450 2C9 = Cytochrome P450 2C9 (Homo sapiens, UniProt P11712); experiment: Inhibition of CYP2C9; format: ADME
Cytochrome P450 2C9, sequence (P11712 whole entry): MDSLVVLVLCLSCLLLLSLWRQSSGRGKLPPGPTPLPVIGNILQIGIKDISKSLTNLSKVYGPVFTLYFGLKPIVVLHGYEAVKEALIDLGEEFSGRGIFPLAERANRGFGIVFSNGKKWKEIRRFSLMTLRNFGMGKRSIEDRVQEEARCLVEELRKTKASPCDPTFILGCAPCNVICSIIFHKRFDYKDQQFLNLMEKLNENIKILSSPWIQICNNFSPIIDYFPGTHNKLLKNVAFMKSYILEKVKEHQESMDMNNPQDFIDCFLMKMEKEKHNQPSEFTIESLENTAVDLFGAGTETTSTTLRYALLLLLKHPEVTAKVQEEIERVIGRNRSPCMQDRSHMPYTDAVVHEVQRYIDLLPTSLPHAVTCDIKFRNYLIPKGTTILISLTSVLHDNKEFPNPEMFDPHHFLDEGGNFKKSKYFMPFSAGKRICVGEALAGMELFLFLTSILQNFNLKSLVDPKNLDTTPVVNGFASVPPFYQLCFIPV

Cytochrome P450 2C19 = Cytochrome P450 2C19 (Homo sapiens, UniProt P33261); experiment: Inhibition of CYP2C19; format: ADME
Cytochrome P450 2C19, sequence (P33261 whole entry): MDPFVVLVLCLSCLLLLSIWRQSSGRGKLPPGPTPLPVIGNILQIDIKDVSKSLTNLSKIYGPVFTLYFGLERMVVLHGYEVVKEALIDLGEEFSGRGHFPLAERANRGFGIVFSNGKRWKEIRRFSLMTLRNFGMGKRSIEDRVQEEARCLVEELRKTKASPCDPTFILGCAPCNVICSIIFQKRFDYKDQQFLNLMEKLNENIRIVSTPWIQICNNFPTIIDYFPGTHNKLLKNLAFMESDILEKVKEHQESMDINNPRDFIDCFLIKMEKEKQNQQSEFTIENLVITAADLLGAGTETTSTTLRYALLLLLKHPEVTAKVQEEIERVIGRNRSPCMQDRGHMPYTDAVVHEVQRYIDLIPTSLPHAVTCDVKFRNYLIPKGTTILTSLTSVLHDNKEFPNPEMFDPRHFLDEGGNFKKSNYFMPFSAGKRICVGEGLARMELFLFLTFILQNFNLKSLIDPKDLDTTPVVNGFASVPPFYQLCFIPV

Cytochrome P450 2D6 = Cytochrome P450 2D6 (Homo sapiens, UniProt P10635); experiment: Inhibition of CYP2D6; format: ADME
Cytochrome P450 2D6, sequence (P10635 whole entry): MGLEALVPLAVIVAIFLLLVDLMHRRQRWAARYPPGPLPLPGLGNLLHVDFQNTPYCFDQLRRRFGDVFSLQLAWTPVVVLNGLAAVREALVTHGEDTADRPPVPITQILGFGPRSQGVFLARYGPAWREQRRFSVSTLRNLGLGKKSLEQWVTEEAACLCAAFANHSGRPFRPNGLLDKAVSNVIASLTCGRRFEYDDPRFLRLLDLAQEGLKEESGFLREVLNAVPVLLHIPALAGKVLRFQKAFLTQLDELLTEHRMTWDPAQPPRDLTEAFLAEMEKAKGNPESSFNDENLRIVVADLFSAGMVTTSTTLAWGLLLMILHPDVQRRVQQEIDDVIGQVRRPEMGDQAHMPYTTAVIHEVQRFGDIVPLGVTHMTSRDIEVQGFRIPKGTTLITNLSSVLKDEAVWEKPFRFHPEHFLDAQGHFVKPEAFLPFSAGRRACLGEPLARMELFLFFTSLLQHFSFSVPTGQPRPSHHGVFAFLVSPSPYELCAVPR

Cytochrome P450 3A4 = Cytochrome P450 3A4 (Homo sapiens, UniProt P08684); experiment: Inhibition of CYP3A4; format: ADME
Cytochrome P450 3A4, sequence (P08684 whole entry): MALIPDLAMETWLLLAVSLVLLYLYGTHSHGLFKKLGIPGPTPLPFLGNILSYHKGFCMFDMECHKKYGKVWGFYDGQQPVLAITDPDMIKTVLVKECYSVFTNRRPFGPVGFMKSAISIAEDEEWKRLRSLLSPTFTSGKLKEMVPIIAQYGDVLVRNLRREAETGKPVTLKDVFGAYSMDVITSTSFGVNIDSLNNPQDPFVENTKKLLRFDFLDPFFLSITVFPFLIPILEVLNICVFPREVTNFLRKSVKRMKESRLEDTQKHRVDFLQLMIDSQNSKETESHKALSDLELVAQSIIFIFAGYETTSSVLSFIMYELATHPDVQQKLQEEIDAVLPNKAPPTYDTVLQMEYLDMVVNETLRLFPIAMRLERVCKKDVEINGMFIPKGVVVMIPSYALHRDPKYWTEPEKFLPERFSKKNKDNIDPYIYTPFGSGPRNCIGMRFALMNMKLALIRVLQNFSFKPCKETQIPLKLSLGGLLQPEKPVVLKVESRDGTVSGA

[16] = target: Voltage-gated inwardly rectifying potassium channel KCNH2 (Homo sapiens, UniProt Q12809); experiment: Inhibition of human Erg by patch clamp assay
Voltage-gated inwardly rectifying potassium channel KCNH2, sequence (Q12809 whole entry): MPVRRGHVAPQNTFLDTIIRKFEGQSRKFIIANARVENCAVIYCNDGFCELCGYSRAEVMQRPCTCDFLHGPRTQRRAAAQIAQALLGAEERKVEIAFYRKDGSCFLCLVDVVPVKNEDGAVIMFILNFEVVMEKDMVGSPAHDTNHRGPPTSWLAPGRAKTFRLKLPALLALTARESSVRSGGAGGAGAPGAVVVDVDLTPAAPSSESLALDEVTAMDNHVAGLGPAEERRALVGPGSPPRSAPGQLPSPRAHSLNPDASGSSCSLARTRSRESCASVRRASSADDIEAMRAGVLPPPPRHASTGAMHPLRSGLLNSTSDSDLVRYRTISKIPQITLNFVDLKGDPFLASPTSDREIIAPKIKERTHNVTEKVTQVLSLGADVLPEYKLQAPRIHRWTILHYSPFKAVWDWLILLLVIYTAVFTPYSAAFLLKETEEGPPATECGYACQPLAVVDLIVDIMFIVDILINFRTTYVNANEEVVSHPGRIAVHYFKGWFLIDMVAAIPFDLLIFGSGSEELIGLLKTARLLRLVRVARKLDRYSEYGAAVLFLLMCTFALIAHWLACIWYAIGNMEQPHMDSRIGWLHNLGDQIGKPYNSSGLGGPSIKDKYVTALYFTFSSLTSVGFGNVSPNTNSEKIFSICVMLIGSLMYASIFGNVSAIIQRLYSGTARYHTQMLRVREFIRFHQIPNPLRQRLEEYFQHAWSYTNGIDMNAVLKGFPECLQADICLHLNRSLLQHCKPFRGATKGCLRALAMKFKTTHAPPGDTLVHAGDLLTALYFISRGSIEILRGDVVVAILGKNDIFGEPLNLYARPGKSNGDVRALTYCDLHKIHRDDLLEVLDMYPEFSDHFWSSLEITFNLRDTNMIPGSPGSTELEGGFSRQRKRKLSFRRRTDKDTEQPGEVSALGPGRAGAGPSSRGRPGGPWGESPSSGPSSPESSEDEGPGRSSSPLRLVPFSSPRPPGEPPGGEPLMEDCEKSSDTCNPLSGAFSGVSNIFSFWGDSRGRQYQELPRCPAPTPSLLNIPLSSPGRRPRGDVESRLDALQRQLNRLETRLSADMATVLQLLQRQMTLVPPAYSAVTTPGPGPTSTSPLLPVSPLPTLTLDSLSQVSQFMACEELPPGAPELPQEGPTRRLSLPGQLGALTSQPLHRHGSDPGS

[17] = Drug uptake in rat brain at 5 mg/kg, po measured after 6 hrs; format: ADME, organism-based; set-up: dose 5 mg/kg, route oral; settings: read-out: Drug uptake
How it was run: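 Rats given 5 mg/kg po in 50% Tween 80, 40% propylene carbonate, 10% propylene glycol. Brain concentration determined 6 h after dosing.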

Homo sapiens [18] = organism: Homo sapiens; experiment: Selectivity for human histamine H3 receptor over human histamine H1 receptor
How it was run: (§3)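 The hH3 side comes from displacement of [³H]NAMH binding in membranes from CHO cells transfected with cloned human H3 receptor. Human H1, H2 and H4 receptors were tested in an outsourced receptor selectivity profiling screen (LeadProfiler/Spectrum). The value is the fold-selectivity of hH3 over each subtype.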

Homo sapiens [19] = organism: Homo sapiens; experiment: Selectivity for human histamine H3 receptor over human histamine H2 receptor; how it was run: as §3
Homo sapiens [20] = organism: Homo sapiens; experiment: Selectivity for human histamine H3 receptor over human histamine H4 receptor; how it was run: as §3
[21] = Plasma protein binding in rat; format: ADME, cell-free; settings: read-out: PPB
[22] = Plasma protein binding in dog; format: ADME, cell-free, Canis lupus familiaris; settings: read-out: PPB
[23] = Plasma protein binding in human; format: ADME, cell-free; settings: read-out: PPB
Rattus norvegicus [24] = experiment: Inhibition of RAMH-induced dipsogenia in ip dosed rat; format: functional
Rattus norvegicus [25] = experiment: Effect on sleep-awake cycle in ip dosed EEG/EMG rat model assessed as wake promotion after 4 hrs; format: functional, organism-based
How it was run: (§4)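 Rats surgically implanted for chronic EEG and EMG recording. Wake, slow-wave sleep and REM sleep scored by standard criteria. Doses spanned […]–30 mg/kg ip, given during the normal quiet (lights-on) period, with a vehicle group as control. Cumulative wake time taken as AUC over time after dosing. Statistics by ANOVA.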

Rattus norvegicus [26] = experiment: Effect on sleep-awake cycle in EEG/EMG rat model assessed as wake promotion at 0.1 to 1 mg/kg, ip after 4 hrs relative to control; format: functional; settings: dose mg/kg 0.1-1; route intraperitoneal; how it was run: as §4
Rattus norvegicus [27] = experiment: Effect on sleep-awake cycle in EEG/EMG rat model assessed as wake promotion time at 0.1 mg/kg, ip after 4 hrs (reference value: 80 +/- 5 mins); format: functional; settings: route intraperitoneal; how it was run: as §4
Rattus norvegicus [28] = experiment: Effect on sleep-awake cycle in EEG/EMG rat model assessed as wake promotion time at 0.3 mg/kg, ip after 4 hrs (reference value: 80 +/- 5 mins); format: functional; settings: route intraperitoneal; how it was run: as §4
Rattus norvegicus [29] = experiment: Effect on sleep-awake cycle in EEG/EMG rat model assessed as wake promotion time at 1 mg/kg, ip after 4 hrs (reference value: 80 +/- 5 mins); format: functional; settings: route intraperitoneal; how it was run: as §4
Rattus norvegicus [30] = experiment: Effect on sleep-awake cycle in EEG/EMG rat model assessed as wake promotion at 10 mg/kg, ip after 2 hrs; format: functional; settings: route intraperitoneal; how it was run: as §4
Rattus norvegicus [31] = experiment: Effect on sleep-awake cycle in EEG/EMG rat model assessed as wake promotion time at 10 mg/kg, ip after 4 hrs relative to control; format: functional; settings: route intraperitoneal; how it was run: as §4
Rattus norvegicus [32] = experiment: Effect on sleep-awake cycle in EEG/EMG rat model assessed as wake promotion time at 30 mg/kg, ip after 4 hrs relative to control; format: functional; settings: route intraperitoneal; how it was run: as §4
Rattus norvegicus [33] = experiment: Effect on sleep-awake cycle in EEG/EMG rat model assessed as awake time at 10 mg/kg, ip after 4 hrs relative to control; format: functional; settings: route intraperitoneal; how it was run: as §4
Rattus norvegicus [34] = experiment: Effect on sleep-awake cycle in EEG/EMG rat model assessed as awake time at 30 mg/kg, ip after 4 hrs relative to control; format: functional; settings: route intraperitoneal; how it was run: as §4
Rattus norvegicus [35] = experiment: Effect on sleep-awake cycle in EEG/EMG rat model assessed as maximal cumulative wake surplus time at 30 mg/kg, ip after 7 hrs relative to control; format: functional; settings: route intraperitoneal; how it was run: as §4
Rattus norvegicus [36] = experiment: Effect on sleep-awake cycle in EEG/EMG rat model assessed as wake surplus at 30 mg/kg, ip up to 22 hrs; format: functional, organism-based; set-up: dose 30 mg/kg; how it was run: as §4
Rattus norvegicus [37] = experiment: Effect on sleep-awake cycle in EEG/EMG rat model assessed as sleep rebound at 0.1 to 30 mg/kg, ip; format: functional, organism-based; how it was run: as §4

T1 sequence (Q9Y5N1 whole entry): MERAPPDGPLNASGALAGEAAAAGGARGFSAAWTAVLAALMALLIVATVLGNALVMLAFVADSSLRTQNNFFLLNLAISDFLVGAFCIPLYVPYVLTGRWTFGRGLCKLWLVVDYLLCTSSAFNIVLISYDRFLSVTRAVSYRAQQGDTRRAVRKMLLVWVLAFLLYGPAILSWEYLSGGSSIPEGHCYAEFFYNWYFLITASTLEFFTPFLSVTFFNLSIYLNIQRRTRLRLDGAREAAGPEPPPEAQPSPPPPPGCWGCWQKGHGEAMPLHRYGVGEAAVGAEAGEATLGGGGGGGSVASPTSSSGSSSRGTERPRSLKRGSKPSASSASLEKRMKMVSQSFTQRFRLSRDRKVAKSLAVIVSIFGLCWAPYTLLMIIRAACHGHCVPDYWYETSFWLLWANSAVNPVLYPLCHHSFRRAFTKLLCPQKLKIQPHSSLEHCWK

## O=c1ccc(-c2ccc(OC3CCN(C4CCC4)CC3)nc2)nn1-c1ccccn1
Histamine H3 receptor [1]
  Ki: 34 nM
Histamine H3 receptor [2]
  Ki: 82 nM

## O=c1ccc(-c2ccc(OC3CCN(C4CCCC4)CC3)nc2)n[nH]1
Histamine H3 receptor [1]
  Ki: 26 nM
Histamine H3 receptor [2]
  Ki: 51 nM

## C[C@H]1CC(=O)NN=C1c1ccc(OC2CCN(C3CCC3)CC2)cc1
Histamine H3 receptor [2]
  Ki: 13 nM
[3]
  inhibition: 13%
[4]
  half-life: 4.4 h
[5]
  Vd: 7.6 L/kg
[6]
  clearance: 23 mL/min/kg
[7]
  Cmax: 253 ng/mL
[8]
  bioavailability: 56%
[9]
  Kp at 6 h: 5.3

## CC(C)N1CCC(Oc2ccc(-c3ccc(=O)[nH]n3)cn2)CC1
Histamine H3 receptor [1]
  Ki: 15 nM
Histamine H3 receptor [2]
  Ki: 101 nM

## CC1(C)CC(c2ccc(OC3CCN(C4CCC4)CC3)c(F)c2)=NNC1=O
Histamine H3 receptor [1]
  Ki: 7.1 nM
Histamine H3 receptor [2]
  Ki: 7.2 nM

## Cn1nc(-c2ccc(OC3CCN(C4CCC4)CC3)cc2)ccc1=O
Histamine H3 receptor [1]
  Ki: 2.4 nM
Histamine H3 receptor [2]
  Ki: 3.1 nM

## CC(C)n1nc(-c2ccc(OC3CCN(C4CCC4)CC3)nc2)ccc1=O
Histamine H3 receptor [1]
  Ki: 6.5 nM
Histamine H3 receptor [2]
  Ki: 9.4 nM

## CC1(C)CC(c2ccc(OC3CCN(C4CCC4)CC3)cc2)=NNC1=O
Histamine H3 receptor [1]
  Ki: 2.7 nM
Histamine H3 receptor [2]
  Ki: 4.4 nM
Histamine H3 receptor [10]
  EC50: 0.8 nM
[11]
  Papp: 27 ×10⁻⁶ cm/s
[12]
  half-life: > 0.667 h
[13]
  half-life: > 0.667 h
[14]
  half-life: > 0.667 h
[15]
  half-life: > 0.667 h
Cytochrome P450 1A2
  IC50: > 30000 nM
Cytochrome P450 2C9
  IC50: > 30000 nM
Cytochrome P450 2C19
  IC50: > 30000 nM
Cytochrome P450 2D6
  IC50: > 30000 nM
Cytochrome P450 3A4
  IC50: > 30000 nM
[3]
  inhibition: 8%
[16]
  IC50: 21000 nM
[4]
  half-life: 1.9 h
[5]
  Vd: 3.1 L/kg
[6]
  clearance: 18 mL/min/kg
[7]
  Cmax: 270 ng/mL
[8]
  bioavailability: 33%
[17]
  concentration at 6 h: 2100 nM
[9]
  Kp at 6 h: 4
Homo sapiens [18]
  Selectivity ratio: > 1000
Homo sapiens [19]
  Selectivity ratio: > 1000
Homo sapiens [20]
  Selectivity ratio: > 1000
[21]
  fraction unbound: 0.5
[22]
  fraction unbound: 0.5
[23]
  fraction unbound: 0.5
Rattus norvegicus [24]
  ED50: 0.14 mg/kg
  inhibition: Dose-dependent effect
Rattus norvegicus [25]
  Activity: Dose-dependent effect
Rattus norvegicus [26]
  Activity: 45%
Rattus norvegicus [27]
  Time: 115 min
Rattus norvegicus [28]
  Time: 122 min
Rattus norvegicus [29]
  Time: 116 min
Rattus norvegicus [30]
  Activity: 90%
Rattus norvegicus [31]
  Activity: 152%
Rattus norvegicus [32]
  Activity: 193%
Rattus norvegicus [33]
  Activity: 84%
Rattus norvegicus [34]
  Activity: 98%
Rattus norvegicus [35]
  Time: 196 min
Rattus norvegicus [36]
  Activity: Active
Rattus norvegicus [37]
  Activity: inactive

## Cn1nc(-c2ccc(OC3CCN(C4CCCC4)CC3)cc2)ccc1=O
Histamine H3 receptor [1]
  Ki: 2.7 nM

## C[C@@H]1CC(=O)NN=C1c1ccc(OC2CCN(C3CCC3)CC2)cc1
Histamine H3 receptor [2]
  Ki: 9.6 nM

## Cc1cc(=O)[nH]nc1-c1ccc(OC2CCN(C3CCC3)CC2)cc1
Histamine H3 receptor [1]
  Ki: 4.4 nM
Histamine H3 receptor [2]
  Ki: 6.3 nM
